Data as given in ChEMBL document CHEMBL1126291 (J Med Chem, 1992).

What was measured:
Assay type in all cases: functional
Leishmania donovani [1] = assay: Growth inhibition of Leishmania donovani promastigotes by the compound at […]; settings: for inhibition at […]: Leishmania donovani
Leishmania donovani [2] = assay: Growth inhibition of Leishmania donovani promastigotes by the compound at 14 uM
Outline: (§1)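 Seeded at 0.5 × 10^6 cells per well. Compounds added a few hours later in water. Cells counted by hemacytometer after 3 days, against untreated cultures. Duplicates.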

Leishmania donovani [3] = assay: Growth inhibition of Leishmania donovani promastigotes by the compound at 1.3 uM; outline: as §1

| Compound | inhibition at […] (Leishmania donovani [1]) [%] | inhibition at 14 µM (Leishmania donovani [2]) [%] | also measured |
| --- | --- | --- | --- |
| Nc1ncnc2c1ncn2[C@@H]1O[C@H](C[C@@H](N)CC[C@H](N)C(=O)O)[C@@H](O)[C@H]1O (stereo in doubt; form 1) [SINEFUNGIN] | 100 |  |  |
| NC(CC[C@H](N)C(=O)O)C[C@H]1OC(n2ccc(=O)[nH]c2=O)[C@H](O)[C@@H]1O (stereo partly specified) |  | 20 |  |
| Nc1ncnc2c1ncn2[C@@H]1O[C@H](C[C@H](N)CC[C@H](N)C(=O)O)[C@@H](O)[C@H]1O | 34 |  | inhibition at 1.3 µM (Leishmania donovani [3]): 91% |
| Nc1ncnc2c1ncn2[C@@H]1O[C@H](C[C@@H](N)CC[C@H](N)C(=O)O)[C@@H](O)[C@H]1O (stereo in doubt; form 2) [SINEFUNGIN] |  |  | Inhibition (Leishmania donovani [1]): 88% |
| NC(CC[C@H](N)C(=O)O)C[C@H]1OC(N2CCC(=O)NC2=O)[C@H](O)[C@@H]1O (stereo partly specified) |  | 19 |  |
